Yeast fitness data for 167 variants are collected here from the RNAGym collection of RNA variant scans (doi:10.1126/science.aae0568).

B1: tRNA (parent)
chain: GUUCCGUUGGCGUAAUGGUAACGCGUCUCCCUCCUAAGGAGAAGACUGCGGGUUCGAGUCCCGUACGGAACG

Variants at the floor of the assay were thinned out. Where only a bound is given, the exact number is not on record here.

The series covers variants of B1. Briefly: yeast fitness relative to wild type (ratio to wild type); higher = fitter; tRNA-Arg(CCU), competitive growth, 37 C, YPD. The procedure, abridged:
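Variants of the tRNA-Arg(CCU) gene, chemically synthesised with a 3% per-site mutation rate at 69 sites, were placed at the native genomic locus in Saccharomyces cerevisiae. The pooled strains were competed in YPD at 37°C for 24 hours in six parallel replicates. Gene amplicons from the start population and from each end population were read by 100-nucleotide paired-end sequencing. Darwinian fitness relative to wild type came from changes in genotype frequencies; genotypes needed ≥ 100 starting reads, and estimates < 0.5 were set to 0.5.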
Take G23A A36U G39C G68A: the yeast fitness is ≤ 0.5.

Turning to G23A U28C U59C C60G, the yeast fitness amounted to 0.649.

In the case of C24A U59A C61U, the yeast fitness was found to be 0.567.

For the variant C22U G52C, the yeast fitness is 0.537.

For the variant C22U C31A C34U A36C A45C C61U U64A, the yeast fitness was ≤ 0.5.

For C22U U28A C55G A57C, the yeast fitness was ≤ 0.5.

Regarding G23A A45U G56A, the yeast fitness stood at 0.727.

Take C22G U32C G67A: the yeast fitness came to 0.564.

For the variant C24G C49G G50C, the yeast fitness is ≤ 0.5.

Regarding C24G A36G C55G, the yeast fitness is ≤ 0.5.

As to G23C C24U C46U U47C, the yeast fitness is 0.684.

In the case of C22G U47G C66U A69C, the yeast fitness was ≤ 0.5.

As for C22U U47A A70G, the yeast fitness turned out to be 0.536.

For C22G U28C U47A, the yeast fitness is ≤ 0.5.

As to C22U A40G A43U C46G C49G C62U, the yeast fitness was 0.531.

As to C24G C29U G51C C66U, the yeast fitness is ≤ 0.5.

C22U G48A A69C: the yeast fitness came to 0.741.

Take C24G A42C C60U U64A: the yeast fitness is 0.562.

On to C24A C33U C62U, for which the yeast fitness is ≤ 0.5.

For C22U U35C C55A C66U, the yeast fitness was ≤ 0.5.

Turning to G23A U59A, the yeast fitness was 0.791.

For the variant C24G U28G C29G, the yeast fitness is ≤ 0.5.

Consider C24G G38A G44C, for which the yeast fitness was ≤ 0.5.

Turning to C24A C33A C46U, the yeast fitness was 0.534.

For C22U A40G A43U C46G C49G A70G, the yeast fitness is ≤ 0.5.

Take C22G U32C A43G G52A C61G: the yeast fitness was ≤ 0.5.

For the variant C24A C29G A43C A70C, the yeast fitness is ≤ 0.5.

Consider C22U A36G G51C A65C, for which the yeast fitness was 0.6.

Take G23C A70U: the yeast fitness came out at 0.717.

As for G23U A57U, the yeast fitness was 0.614.

With C24A C49U C55U, the yeast fitness is ≤ 0.5.

Turning to C24G A36G A57G, the yeast fitness is 0.533.

Regarding G23C G41C C49U, the yeast fitness was ≤ 0.5.

For the variant C22U G63A, the yeast fitness is 0.81.

On to C22U C24U G51C, for which the yeast fitness is ≤ 0.5.

In the case of G23C G39C G50A G68C, the yeast fitness is ≤ 0.5.

Consider C22U C31U A45U C55U A70U, for which the yeast fitness is ≤ 0.5.

For C22U C34A G56C A57U, the yeast fitness was ≤ 0.5.

With C24G C34U U35A C55U, the yeast fitness is ≤ 0.5.

Consider C22U A70C, for which the yeast fitness stood at 0.859.

As to C24G C27G C62A, the yeast fitness is 0.622.

With C22U C27U U54G, the yeast fitness is ≤ 0.5.

Take C24G A70G: the yeast fitness is 0.564.

As for C22U U28G A45G G67U, the yeast fitness was ≤ 0.5.

With C22U G52A C55A A69C, the yeast fitness was ≤ 0.5.

C22U C62G A69U: the yeast fitness amounted to 0.586.

As to C24A A36C G52C C66U, the yeast fitness amounted to 0.761.

For C22G U28A A40U A57U, the yeast fitness came out at 0.657.

C24G C29G C33A G48A C55G G68C: the yeast fitness is ≤ 0.5.

Turning to C24G C30G C66U, the yeast fitness was ≤ 0.5.

Regarding C22U A42U G44U G63A, the yeast fitness came out at 0.608.

With C22U G52A A57U, the yeast fitness was ≤ 0.5.

For the variant G23A C29G A57G C66G, the yeast fitness is ≤ 0.5.

Consider C24G C31G G68C, for which the yeast fitness was ≤ 0.5.

For G23A C31A A69C, the yeast fitness is ≤ 0.5.

In the case of C22U G23A U54G A57U, the yeast fitness was ≤ 0.5.

For G23C C29G A43U, the yeast fitness was ≤ 0.5.

For the variant C24A C30U A45G A57U, the yeast fitness came out at 0.6.

On to C22G U35C, for which the yeast fitness was determined as 0.8.

G23C C29U C49A C61U: the yeast fitness was ≤ 0.5.

C24G C31G: the yeast fitness is 0.773.

Take G23C G41A A45C A65C: the yeast fitness stood at 0.583.

In the case of G23C U54C C66U, the yeast fitness was ≤ 0.5.

Turning to C24G C60U G63A, the yeast fitness was ≤ 0.5.

Consider C24A C30U C33A G41C A42U, for which the yeast fitness is ≤ 0.5.

For the variant C22U A45U C62U, the yeast fitness was 0.671.

On to C22U A57G A70U, for which the yeast fitness is 0.591.

With C24G C27U C33U G50C C66U, the yeast fitness is ≤ 0.5.

For G23A C29U C60U A65U, the yeast fitness is ≤ 0.5.

In the case of C22U A42U G51C C62U, the yeast fitness is ≤ 0.5.

As to C22U C29A, the yeast fitness amounted to 0.543.

With G23A C29G U32G C34G A36G C62U, the yeast fitness was ≤ 0.5.

Consider C24G C31G G50A, for which the yeast fitness turned out to be 0.522.

C24G C66G G68C: the yeast fitness was ≤ 0.5.

For C24A C62A, the yeast fitness came out at 0.598.

For C24G C34G A70C, the yeast fitness is ≤ 0.5.

For C24A A42C, the yeast fitness stood at 0.713.

For the variant G23C C34U U47A G58C G67U, the yeast fitness is 0.533.

For C24G A45U U54A, the yeast fitness is ≤ 0.5.

Take C24A C34U A43U C49G C62G: the yeast fitness was ≤ 0.5.

Regarding C24A A42G G63A, the yeast fitness was ≤ 0.5.

For the variant C24A G44A, the yeast fitness turned out to be 0.7.

Turning to G23C A36C, the yeast fitness was ≤ 0.5.

Take G23C A36G: the yeast fitness was determined as 0.625.

As to G23A A43C C66G, the yeast fitness is ≤ 0.5.

Turning to G23A C31U A57U, the yeast fitness is ≤ 0.5.

For C22U C29A C55G A65U G67A, the yeast fitness stood at 0.578.

As to C22U C27G C31U G68A, the yeast fitness is ≤ 0.5.

With C24A A42G G63A U64A, the yeast fitness was ≤ 0.5.

With G23C C29G G67U A69C, the yeast fitness is ≤ 0.5.

With C24A A45G A57U C62U, the yeast fitness was ≤ 0.5.

Turning to C22U G51A, the yeast fitness stood at 0.804.

For C24A U26C, the yeast fitness is 0.678.

C24A A42C U47A G63C A69C: the yeast fitness is ≤ 0.5.

As for C24G A37G U47C U59A G67A, the yeast fitness was ≤ 0.5.

Turning to G23C C30G C46U A65G A70U, the yeast fitness amounted to 0.63.

C24G A42C C55A U59A A70U: the yeast fitness was ≤ 0.5.

For C24A C27A U28A G67U, the yeast fitness is ≤ 0.5.

Regarding C24G C34G A36G U53A, the yeast fitness was ≤ 0.5.

On to C22U C29U G41A G48A C62A, for which the yeast fitness came to 0.611.

Take G23C C33G A42U: the yeast fitness amounted to 0.556.

Turning to C24A C27U A40U A57C, the yeast fitness turned out to be 0.512.

Take C22U C61U: the yeast fitness was 0.72.

As for G23A A43U C62U, the yeast fitness worked out at 0.751.

Consider C24G C34G U47A C49A A65G, for which the yeast fitness was ≤ 0.5.

Regarding C22U C30G A36U C46G, the yeast fitness was ≤ 0.5.

C22U A40U A43U: the yeast fitness was ≤ 0.5.

Consider C22U A57G C60A, for which the yeast fitness was ≤ 0.5.

As for G23A G39C, the yeast fitness was 0.752.

C24G C27A U32C U64A: the yeast fitness was ≤ 0.5.

Take C22U U26C: the yeast fitness worked out at 0.667.

On to C24A G48A U53G G63C, for which the yeast fitness is ≤ 0.5.

C22U G52A C60U: the yeast fitness worked out at 0.598.

In the case of G23A C29G A45U C62U, the yeast fitness was ≤ 0.5.

Take C22G U35C A57C: the yeast fitness was found to be 0.61.

Consider C24A A70U, for which the yeast fitness turned out to be 0.596.

Turning to C22U C46G C49A C60A A70C, the yeast fitness is ≤ 0.5.

C24A C60U: the yeast fitness stood at 0.543.

For the variant C22U A36C A65G, the yeast fitness is 0.564.

Take C22U A43C C46A: the yeast fitness was determined as 0.626.

C24G C62U A65G: the yeast fitness was determined as 0.558.

For G23A C46U A65C, the yeast fitness turned out to be 0.54.

With C24G A40G C66U, the yeast fitness stood at 0.515.

For C24G A42G A57G, the yeast fitness was ≤ 0.5.

For the variant C22U C31G G38A U47A, the yeast fitness is ≤ 0.5.

C24A C31U G51A C62A: the yeast fitness is ≤ 0.5.

G23C G68A: the yeast fitness is 0.719.

In the case of G23C G68U, the yeast fitness was determined as 0.64.

Consider C22G U28A C31G G39A C55A G68C, for which the yeast fitness was ≤ 0.5.

Take G23C C29U G44A C62U: the yeast fitness is ≤ 0.5.

Turning to C24A A42C G67C A70U, the yeast fitness was ≤ 0.5.

Turning to G23C C31G C60A A70U, the yeast fitness was determined as 0.554.

On to C24G A36G A65U G68C, for which the yeast fitness was ≤ 0.5.

Turning to C24G C55G C62U, the yeast fitness was ≤ 0.5.

Turning to C22U G25A G67C, the yeast fitness came out at 0.535.

For the variant C24G A37U C49U U59A, the yeast fitness was ≤ 0.5.

As for C22U C27U C33G G44C, the yeast fitness is ≤ 0.5.

Take G23C C30G G39C: the yeast fitness is 0.501.

As to C24G A43G U47A U53A, the yeast fitness was ≤ 0.5.

On to C24G C34U A45C, for which the yeast fitness is ≤ 0.5.

On to C24G C33A A70C, for which the yeast fitness is ≤ 0.5.

Regarding C24G A65C, the yeast fitness was determined as 0.648.

Turning to C22G U54A U59A C61U, the yeast fitness was ≤ 0.5.

In the case of G23C A37G A69C, the yeast fitness was 0.548.

For the variant G23C C33U, the yeast fitness is 0.544.

Turning to C22U U28G U32A, the yeast fitness was ≤ 0.5.

For the variant G23A C34U A43U G44C C60U, the yeast fitness was ≤ 0.5.

Regarding G23A C33G U47A G68A, the yeast fitness was determined as 0.539.

Turning to C22U C46U G50C C55U A57U C62G A70U, the yeast fitness was ≤ 0.5.

Take C24A U64C: the yeast fitness was found to be 0.706.

For C24G G39A A70C, the yeast fitness was ≤ 0.5.

In the case of C22G U28C C29A A42C, the yeast fitness is ≤ 0.5.

For the variant C22U A36C A69C, the yeast fitness is ≤ 0.5.

With C24G G50A C55U A69C A70U, the yeast fitness was ≤ 0.5.

For C24G C29G G39C C55A, the yeast fitness is 0.592.

Regarding G23A C46U, the yeast fitness is 0.646.

Turning to G23C U28C C29U A69C, the yeast fitness is ≤ 0.5.

For C22U A36C A45C C55G C62A G68A, the yeast fitness was ≤ 0.5.

As for G23C U59C, the yeast fitness came out at 0.583.

As for C24A A40G C66U, the yeast fitness was ≤ 0.5.

Regarding C24A C29U C30U, the yeast fitness is ≤ 0.5.

On to G23A C27U C60G G67A, for which the yeast fitness turned out to be 0.549.

On to C24G C29U C49U, for which the yeast fitness is ≤ 0.5.

Take G23A C34A A43U U47C C62G C66A: the yeast fitness was 0.689.

Consider G23C C27G C61U, for which the yeast fitness was ≤ 0.5.

For C22U C30G C49U, the yeast fitness was ≤ 0.5.

As to C24G C31U C61A, the yeast fitness was ≤ 0.5.
